Source: PubChem
This is a sample that favours compounds with a hit; in the whole collection about 1.6% have one here.
JMJD2C inh = inhibitors of GASC-1 histone demethylase, primary screen, biochemical, fluorescence, DELFIA europium. Lysine-specific demethylase 4C (Homo sapiens), Q9H3R0. GST-JMJD2C(1-420) H3K9me3 demethylation. inhibition, % at 2.35 µM. hit rate 0.069% among 330,000;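 active = more than half of a compound's replicate wells show inhibition beyond 50%, single wells judged on their own value; inconclusive = some, but no more than half, of replicates pass 50% inhibition; inactive = no replicate passes 50% inhibition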;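 note: signal counts dimethyl H3K9 product captured on neutravidin plate; 0% = median of DMSO wells and 100% = 0.3 times that DMSO median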
Pemphigus Ab inh = inhibitors of pemphigus antibody binding to DSG3, primary screen, biochemical, bead-based, flow cytometry, scFv-GFP. DSG3-coupled beads, scFv-anti-DSG3-GFP binding; hits give low values. binding (percent of control), % at 10 µM. hit rate 0.48% among 310,000;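 active = binding more than 3 SD below its plate's average and above zero; inconclusive = below that plate limit but binding exactly zero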;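 note: hits lower antibody fragment binding to DSG3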
LANA-H2B inh = blockers of LANA interaction with H2A/H2B – biochemical, FP readout, HTS, primary screen. Protein LANA1 (Human herpesvirus 8 type P (isolate GK18)), Q9QR71. cell-free LANA-H2A/H2B peptide, fluorescence polarization. inhibition, % (concentration not given with the values). hit rate 0.6% among 320,000. AID 2629, 2010; in the data active = inhibition mostly above about 10%, no sharp cut-off; inactive = mostly below about 6.7%
Arr AP2 block = inhibitors of beta-arrestin/AP2 binding, primary screen, biochemical, GPCR trafficking, flow cytometry. beta-arrestin 1 C-terminal peptide binding to AP2 beta2-adaptin appendage (human). inhibition, % at 10 µM. hit rate 0.31% among 340,000. FITC-arrestin peptide / GST-AP2 beads; AP2 beta2 appendage carries R879A mutation. AID 504490, 2011;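 active = inhibition above a set limit, near 3 SD of compounds lacking own fluorescence, cut at about 54% in these data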;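 note: plate controls were DMSO wells for no effect and 5 µM unlabelled arrestin peptide for full effect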
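System: GST-AP2 R879A bound to glutathione beads, E. coli-expressed. Also added: 50 nM FITC-arrestin peptide. Schedule: compound with beads 12 min RT, then probe 1 h RT. Signal: bead flow cytometry, FITC channel. Read-out basis: percent response.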
T cell modulator = modulators of CD8 T cell-vesicle binding, primary screen, mouse 2C CD8+ T cells, flow cytometry. response (vesicle binding), % at 7 µM. hit rate 0.068% among 330,000. 2C CD8+ T cell-vesicle binding; hits give low values;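 active = response, share of CD8 T cells binding vesicles, and their 90th percentile fluorescence all below set limits, cut at about 80% in these data, passing the limit was not always enough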;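 note: values below 100% mean blocked vesicle binding to the CD8+ T cells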
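incubation = binding step 1.5 h, 37 °C, antibody labelling 20 min, ice | test system = 2C mouse CD8+ T cells | read-out basis = percent CD8+ FL2 mean versus row control | controls = Peptide-free naked vesicles (low) and QL9 vesicles with 0.7% DMSO vehicle (high) | detection = flow cytometry of vesicle-bound cells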
HDAC3 inhib = HDAC3 deacetylase inhibitors, primary screen, biochemical, fluorescence, cell-free homogeneous | Histone deacetylase 3 (Homo sapiens), O15379 | hit rate 0.15% among 320,000 | recombinant HDAC3, fluorogenic peptide/trypsin coupled | inhibition, % at 8.3 µM | AID 2718, 2010; in the data active = inhibition above about 26%, passing the limit was not always enough; inconclusive = no clear call, values can overlap the other calls
Target sequence (O15379 whole entry, looked up): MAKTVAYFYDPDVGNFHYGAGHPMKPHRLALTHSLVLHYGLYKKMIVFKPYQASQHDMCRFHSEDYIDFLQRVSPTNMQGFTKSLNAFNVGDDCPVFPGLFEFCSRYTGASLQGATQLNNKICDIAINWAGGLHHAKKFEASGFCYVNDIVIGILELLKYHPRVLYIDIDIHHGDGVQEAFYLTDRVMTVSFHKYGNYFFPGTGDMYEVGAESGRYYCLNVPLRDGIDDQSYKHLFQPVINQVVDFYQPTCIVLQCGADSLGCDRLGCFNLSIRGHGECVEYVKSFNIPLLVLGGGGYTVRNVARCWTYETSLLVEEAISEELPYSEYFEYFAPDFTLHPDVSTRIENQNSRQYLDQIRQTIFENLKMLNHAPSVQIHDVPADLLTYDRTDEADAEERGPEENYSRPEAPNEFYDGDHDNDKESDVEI
* hit, by the source's call; ? = inconclusive; / = not tested or not shown.

SMILES	JMJD2C inh	Pemphigus Ab inh	LANA-H2B inh	Arr AP2 block	T cell modulator	HDAC3 inhib
COc1ccc(-c2ccc3c(c2)S(=O)(=O)c2cccc(C(=O)NC4CCCCC4)c2C3=O)cc1OC	-4.5	53.9*	-6.7	1.2	580.4	3.5
O=C(Nc1nc(-c2ccccc2)cs1)C1c2ccccc2Oc2ccccc21	-9.4	98.9	46.1*	-1.3	503.7	2.2
C[C@H]1CN([C@@H](C)CO)C(=O)c2cccc(NC(=O)Nc3ccc(C(F)(F)F)cc3)c2O[C@@H]1CN(C)S(=O)(=O)c1ccccc1	/	88.7	/	12.6	242.9	/
O=C(Nc1ccc(F)cc1)C1COc2ccccc2O1 (stereo not drawn)	-0.1	97.9	-3.5	-10.2	211.0	3.4
Cc1cc(NC(=S)NC(=O)c2ccco2)c2ccccc2n1	-1.0	83.2	16.6*	0.2	219.6	7.8
O=C1[C@@H](Oc2ccccc2)[C@@H](c2cnc3ccccc3c2)N1c1ccccc1	/	96.5	/	14.6	/	/
CCn1c(-c2csc(-c3ccc(Cl)cc3)n2)n[nH]c1=S	-5.6	98.8	3.0	-0.7	196.7	8.8
CCOc1ccc(NC(=O)CN(C)CC(=O)Nc2cc(Cl)ccc2C#N)cc1OCC	59.8*	73.4	2.3	30.9	247.1	-0.8
Cc1noc(COc2ccccc2OCC(N)=O)n1	10.9	110.1	-0.5	10.8	200.5	-4.2
COc1ccc(NC(=O)CCn2c(=S)[nH]c3ccccc3c2=O)cc1OC	1.5	62.8*	3.9	-20.9	306.0	1.2
COc1cc(N=c2ssnc2Cl)cc(OC)c1	6.0	62.1*	1.7	11.4	919.8	?
O=C(CCNC(=O)N1CC(=O)Nc2ccccc21)Nc1cccc(Cl)c1	1.4	133.0	15.0*	-9.0	879.5	0.8
COc1cc2ccccc2cc1C(=O)NC(=S)Nc1nnn(C)n1	-5.4	-8.3*	4.3	16.2	410.0	-8.8
COc1ccccc1CCc1nnc(CCC(=O)NC(C)Cc2ccsc2)o1 (stereo not drawn)	-0.6	8.6*	-1.8	-1.3	615.6	0.8
c1ccc(CCNc2nnnn2-c2ccccc2)cc1	7.0	107.7	-1.5	3.9	253.7	0.0
COc1ccc(Cl)cc1NC(=O)c1cc(-c2ccccc2O)n[nH]1	-3.3	96.7	16.1*	-5.7	392.9	-1.6
CC(=O)N(C(C)=O)N1C(=O)c2cccc3c(N4CCOCC4)ccc(c23)C1=O	14.9	101.2	54.8*	-0.5	373.5	7.3
O=C1CS/C(=N/N=C/c2cccs2)N1Cc1ccc(F)cc1	12.9	70.0*	4.1	-5.4	544.7	-2.1
COc1cccc(NS(=O)(=O)c2c(C)cc(C)cc2C)c1	2.8	98.3	18.7*	3.1	283.3	7.3
CC12CCC(=O)N1C(C(=O)Nc1ccccc1N1CCCCC1)CS2 (stereo not drawn)	2.8	96.9	3.0	-1.7	498.1	1.5
COc1ccccc1NC(=O)c1ccc(-n2ccnc2)c([N+](=O)[O-])c1	-48.3	65.9*	-3.9	13.6	247.5	1.6
CCCCNC(=O)CSc1nc(CCC)nc2ccccc12	-0.5	89.6	-1.8	10.0	411.7	3.9
O=C(O)CCC1c2cc3c4cc2OC2Oc5cc6c(cc51)C(CCC(=O)O)c1cc5c7cc1OC(O6)c1cc6cc(c1)Oc1cc(cc(C(=O)O)c1)Oc1cc8cc(c1)C(Oc1cc(c(cc1C5CCC(=O)O)C3CCC(=O)O)OC(O4)c1cc(cc(c1)Oc1cc(cc(C(=O)O)c1)O8)Oc1cc(cc(C(=O)O)c1)Oc1cc(cc2c1)Oc1cc(cc(C(=O)O)c1)O6)O7 (stereo not drawn)	100.9*	/	-2.7	/	711.0	-16.9
Cc1ccc(C(=O)Nc2ccc3c(c2)C(=O)N(CC2CCCO2)C3=O)cc1 (stereo not drawn)	21.5	/	0.0	9.6	65.4*	9.3
S=C(NCc1ccccc1)NNc1nc2ccccc2[nH]1	1.3	100.4	-0.7	-40.9	219.5	?
COc1ccc(CN2C(=O)C(C)Nc3ncnc(N4CCN(c5ccccn5)CC4)c32)cc1 (stereo not drawn)	/	99.7	-1.6	7.1	0.0*	-0.9
